PMI act: activators of human phosphomannose isomerase; purified human PMI, coupled resazurin fluorescence, 20 min; hits give high values; 1 = vehicle control, 0 substrate-free wells; P34949; activation factor at 20 µM; 190,000 tested, 0.005% active; AID 1214;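 active = activation factor of 2 or more at 20 µM, relative to plate controls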
Target sequence (P34949 whole entry, looked up): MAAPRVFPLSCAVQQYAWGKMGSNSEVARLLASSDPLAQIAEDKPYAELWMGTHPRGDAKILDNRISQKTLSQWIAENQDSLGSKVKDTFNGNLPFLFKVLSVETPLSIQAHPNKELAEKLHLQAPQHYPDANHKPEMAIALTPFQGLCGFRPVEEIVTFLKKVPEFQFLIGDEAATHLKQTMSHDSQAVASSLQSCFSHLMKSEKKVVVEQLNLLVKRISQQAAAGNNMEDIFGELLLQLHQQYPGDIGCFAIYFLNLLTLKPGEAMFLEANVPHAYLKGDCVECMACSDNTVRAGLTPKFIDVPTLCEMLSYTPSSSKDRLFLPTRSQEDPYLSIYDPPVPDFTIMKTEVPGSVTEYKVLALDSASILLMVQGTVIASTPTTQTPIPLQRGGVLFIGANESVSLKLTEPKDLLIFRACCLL
TNAP inh noacc: inhibitors of human TNAP without phosphate acceptor; P05186; purified TNAP, CDP-star luminescence, 30 min; inhibition, % at 20 µM; 200,000 tested, 0.26% active;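 active = tissue-nonspecific alkaline phosphatase inhibition above about 50% at 20 µM in the single-dose screen, limit read from the data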
TNAP inh hiacc: inhibitors of human TNAP at high phosphate acceptor concentration; P05186; purified TNAP, CDP-star luminescence, 1 M DEA; inhibition, % at 20 µM; 200,000 tested, 0.03% active; AID 1135;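 active = over 50% inhibition of tissue-nonspecific alkaline phosphatase at 20 µM in the single-dose screen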
TNAP act hi DEA: activators of human TNAP at high phosphate acceptor concentration; 200,000 tested, under 10 active; AID 1136; activation factor at 20 µM; P05186; purified TNAP, CDP-star luminescence, 1 M DEA, 30 min; hits give high values; 0 = EDTA background, 1 = DMSO-only activity;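 active = activation factor at least 2 at 20 µM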
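Dosing: 20 µM single point. System: human TNAP. Amount: TNAP 1/800 final. Incubation: 30 min, room temperature. Read-out: TNAP activation factor scaled between EDTA and DMSO control wells. Signal: luminescence from CDP-star hydrolysis. Medium: 1 M DEA, pH 9.8, Mg2+, Zn2+. Control set: EDTA negative control, DMSO positive control.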
PMI act hi M6P: activators of human phosphomannose isomerase at near-saturating mannose 6-phosphate | coupled PMI enzyme assay, resazurin fluorescence, 20 min; hits give high values; 1 = untreated enzyme, 0 = substrate-free blank | activation factor at 20 µM | 190,000 tested, 0.34% active | AID 1216;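 active = activation factor of 2 or more at 20 µM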
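Test system: human phosphomannose isomerase with PGI, G6PDH, diaphorase coupling enzymes / Doses: 20 µM compound, 1% DMSO / Times: enzyme reaction with compound 20 min at room temperature / Measured by: Diaphorase-driven resazurin-to-resorufin fluorescence, excitation 544, emission 590 nm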
Each line names hits and unclear results; the compound was inactive in the other large screens. Only some compounds are listed: those with a hit (about 0.64% of all), similar ones and a draw of the others.

Cc1nc(C/C(=N\Nc2ccccc2)c2ccc(O)cc2O)cs1	PMI act hi M6P 2.1
CCOc1cc(/C=C2\SC(=S)N(NC(=O)c3cccnc3)C2=O)ccc1O	TNAP inh hiacc 51
O=c1[nH]c2cc(Cl)ccc2n1-c1ccccc1	TNAP inh noacc 69
O=C(N/N=C/c1ccc(O)cc1)c1cc(-c2ccc3c(c2)OCO3)n[nH]1	TNAP inh noacc 91
O=C(O)c1ccccc1-c1ccccc1C(=O)NNc1ccccc1	PMI act hi M6P 2.9
COC(=O)Cc1cc(=O)[nH]c(Nc2nc3ccccc3o2)n1	TNAP inh noacc 75
Nc1ccc(C(=O)N/N=C/c2sc(N3CCOCC3)nc2-c2ccccc2)cc1	none
Cc1nc(SCC(=O)Nc2ccccn2)n[nH]1	none
O=C(NNC(=O)c1cc2cc(Br)ccc2oc1=O)c1ccc(O)cc1	TNAP inh noacc 82
O=C(N/N=C/c1cccc(O)c1)c1cc(-c2ccc3c(c2)OCO3)n[nH]1	TNAP inh noacc 95
Cc1ccc(NC(=O)COC(=O)/C=C/c2ccc(Br)o2)cc1S(=O)(=O)N(C)C	PMI act hi M6P 2.2
CCOC(=O)C1=C(C)NC(SC)=NC1c1ccc(OC)cc1 (configuration not stated)	PMI act hi M6P 2.3
Oc1ccc(N=Nc2n[nH]c(-c3ccc(Cl)cc3)n2)cc1	TNAP inh noacc 69
O=C(N/N=C/c1ccccc1)c1cc(-c2ccc3c(c2)OCO3)n[nH]1	TNAP inh noacc 66
NC(=S)c1cc2cc(Br)ccc2oc1=O	none
O=C(C[n+]1ccc(C(=O)N/N=C/c2ccc(O)cc2)cc1)c1ccccc1	TNAP inh noacc 51
CCOc1ccc(-n2c(C)cc(/C=C3/C(=N)N4C(=NC3=O)SN=C4S(C)(=O)=O)c2C)cc1	PMI act hi M6P 2.1
Cc1cccc(NC(=O)c2cc3cc([N+](=O)[O-])ccc3s2)n1	none
O=C(CSc1nc2ncccc2[nH]1)c1ccc(F)cc1	TNAP inh noacc 54
N#Cc1c(-c2ccccc2)nc2n(c1=O)CCS2	none
O=C(Nc1c(Cl)cccc1Cl)c1cc(=O)n(Cc2ccccc2)c(=O)[nH]1	none
O=C(O)c1cccc2c1C(=O)c1ccccc1C2=O	PMI act hi M6P 2.5
NNC(=O)c1cc(-c2ccco2)[nH]n1	TNAP inh noacc 75
CCc1cc2cc(C)cc(C)c2[nH]c1=S	PMI act hi M6P 2.9
Cc1cc(C)c(C#N)c(Sc2ccc(N)cc2)n1	none
O=C(/C=C/c1ccc(O)c(O)c1)c1ccc(S(=O)(=O)N2CCCCCC2)cc1	TNAP inh noacc 57
c1ccc(-c2cn3nc4c(nc3n2)CCCC4)cc1	none
CCOc1ccc(-n2cc(-c3ccc(OC)c(OC)c3)[nH]c2=S)cc1	TNAP inh noacc 62
Cc1ccc(NC(=O)CCSCCc2ccccn2)cc1	none
CC(C)(C)NC(=O)C1Cc2ccccc2CN1C(=O)Nc1cccc(Cl)c1 (configuration not stated)	none
COC(=O)c1sc(NC(=O)CCCn2nc([N+](=O)[O-])cc2C)c(C(=O)OC)c1C	none
Cc1ccc(NN=C2c3ccccc3-c3ccccc32)cc1	PMI act hi M6P 2.2
CCS(=O)(=O)n1nc(-c2ccc(Cl)cc2)nc1SCc1ccccc1	TNAP inh noacc 62
COC(=O)c1ccc(S(=O)(=O)N2CCCCCC2)cc1	none
CCCSc1nc2cc(C)c(C)cc2n1CC(O)CO (configuration not stated)	none
C=CCn1c(C)c(C(C)=O)c(N2CCN(C(c3ccccc3)c3ccccc3)CC2)nc1=S	none
Cc1cc(/C=C2/C(=N)N3C(=NC2=O)SN=C3S(C)(=O)=O)c(C)n1-c1ccc(F)cc1	none
CCS(=O)(=O)n1nc(-c2ccc(Cl)cc2)nc1N	none
Oc1ccc(O)c(Cc2nc3ccccc3s2)c1	TNAP inh noacc 61
O=C(O)c1ccccc1-c1ccccc1C(=O)Nc1ccccc1	none
CNC(=O)C(=O)NCC1OCCN1S(=O)(=O)c1ccc2c(c1)OCCO2 (configuration not stated)	none
S=C(NCCc1ccccc1)Nc1cccc2cnccc12	TNAP inh noacc 53
O=C(COC(=O)c1c2c(nc3ccccc13)CCN(Cc1ccccc1)C2)Nc1c(F)cccc1F	PMI act hi M6P 2
CCc1ccc(C(=O)Nc2cc3c(cc2Cl)OCCCO3)cc1	none
O=C(NCc1cccc(F)c1)C1CCN(C(=O)c2sccc2-n2cccc2)CC1	none

Source: PubChem BioAssay
